Source: ChEMBL document CHEMBL1125029, “Chemical and biochemical studies of 2-propynylpyrrolidine derivatives. Restricted-rotation analogues of N-methyl-N-(1-methyl-4-pyrrolidino-2-butynyl)acetamide (BM-5)” (J Med Chem, 1990)

Assays:
[1] = biological target: Muscarinic acetylcholine receptor; assay: Binding activity to muscarinic acetylcholine receptor in rat heart, assayed using [3H]QNB as a radioligand in the presence of Gpp(NH)p.
Summary of the method: (§1)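 Male Wistar rat heart ventricles flushed, minced, Polytron-homogenized in 10 mM Na/K phosphate pH 7.4, spun 48000 g 15 min 4 °C, resuspended, gauze-filtered, diluted 1:750, 0.15-0.2 mg protein/2.0 mL. 10 μM Gpp(NH)p added to homogenate for line 3. Competitor 10^-12 to 10^-3 M. 10 μM atropine nonspecific. Filtration, scintillation counting. Ki from one-site fit.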

[2] = biological target: T1, Muscarinic acetylcholine receptor M1 (Rattus norvegicus) (UniProt P08482); assay: Muscarinic 1 receptor agonistic activity as the selectivity ratio of Ki against [3H]-QNB+ Gpp(NH)p to that of [3H]PZ; type: functional
T1 sequence (whole entry): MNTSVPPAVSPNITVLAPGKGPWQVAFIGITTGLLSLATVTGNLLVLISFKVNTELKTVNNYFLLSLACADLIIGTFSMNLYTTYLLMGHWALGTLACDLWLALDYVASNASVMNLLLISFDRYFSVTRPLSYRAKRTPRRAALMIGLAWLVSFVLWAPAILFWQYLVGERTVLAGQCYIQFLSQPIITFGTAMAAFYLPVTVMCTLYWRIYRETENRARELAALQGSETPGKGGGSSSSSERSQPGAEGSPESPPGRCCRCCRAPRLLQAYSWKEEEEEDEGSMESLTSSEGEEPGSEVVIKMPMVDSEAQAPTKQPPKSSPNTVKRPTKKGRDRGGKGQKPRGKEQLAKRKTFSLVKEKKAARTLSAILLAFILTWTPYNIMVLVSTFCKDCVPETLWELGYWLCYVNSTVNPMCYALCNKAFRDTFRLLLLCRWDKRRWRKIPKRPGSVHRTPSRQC

[3] = biological target: T1, Muscarinic acetylcholine receptor M1 (Rattus norvegicus); assay: Muscarinic 1 receptor agonistic activity as the selectivity ratio of Ki against [3H]-QNB to that of [3H]PZ; type: functional
[4] = biological target: Muscarinic acetylcholine receptor; assay: Binding activity to muscarinic acetylcholine receptor in rat heart, assayed using [3H]-QNB as a radioligand.; summary of the method: as §1
[5] = biological target: Muscarinic acetylcholine receptor; assay: Binding activity against Muscarinic acetylcholine receptor in rat cortex, using [3H]QNB as a radioligand.; type: tissue-based
Summary of the method: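 Radioligand 250 pM (30.0 Ci/mmol). Competitor at final 10^-12 to 10^-3 M. 10 μM atropine defines nonspecific binding. Filtration on PEI-soaked GF/B filters, scintillation counting. Apparent Ki from one-site competitive nonlinear fit.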

[6] = biological target: Muscarinic acetylcholine receptor; assay: Binding activity to the muscarinic acetylcholine receptor in rat cortex, assayed using [3H]CD as a radioligand.; type: tissue-based
Summary of the method: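 Male Wistar rat cerebral cortex homogenate in 10 mM Na/K phosphate pH 7.4, diluted 1:300 (wet wt/v), ~0.75 mg protein per 2.0 mL. 1 nM radioligand (55.5 Ci/mmol), prepared fresh in buffer. Competitor 10^-12 to 10^-3 M. Nonspecific binding with 10 μM atropine. Rapid filtration on PEI-treated filters, scintillation counting. Apparent Ki by one-site competitive nonlinear regression.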

[7] = biological target: Muscarinic acetylcholine receptor; assay: Binding activity to the muscarinic acetylcholine receptor in rat cortex, assayed using [3H]PZ as a radioligand.; type: tissue-based
Summary of the method: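 Rat (male Wistar, 200-250 g) cortex homogenized in ice-cold Na/K phosphate buffer pH 7.4, diluted 1:400, ~0.55 mg protein per 2.0 mL. 0.1 nM radioligand (84.1 Ci/mmol), made fresh just before use. Unlabeled competitor at final 10^-12 to 10^-3 M. 10 μM atropine for nonspecific. Filtered, counted by liquid scintillation. One-site competitive fit gives apparent Ki.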

[8] = biological target: T2, Muscarinic acetylcholine receptor M2 (Rattus norvegicus) (UniProt P10980); assay: Muscarinic 2 receptor agonistic activity was determined as the selectivity ratio of Ki against [3H]QNB+ Gpp(NH)p to that of [3H]QNB; type: functional
T2 sequence (whole entry): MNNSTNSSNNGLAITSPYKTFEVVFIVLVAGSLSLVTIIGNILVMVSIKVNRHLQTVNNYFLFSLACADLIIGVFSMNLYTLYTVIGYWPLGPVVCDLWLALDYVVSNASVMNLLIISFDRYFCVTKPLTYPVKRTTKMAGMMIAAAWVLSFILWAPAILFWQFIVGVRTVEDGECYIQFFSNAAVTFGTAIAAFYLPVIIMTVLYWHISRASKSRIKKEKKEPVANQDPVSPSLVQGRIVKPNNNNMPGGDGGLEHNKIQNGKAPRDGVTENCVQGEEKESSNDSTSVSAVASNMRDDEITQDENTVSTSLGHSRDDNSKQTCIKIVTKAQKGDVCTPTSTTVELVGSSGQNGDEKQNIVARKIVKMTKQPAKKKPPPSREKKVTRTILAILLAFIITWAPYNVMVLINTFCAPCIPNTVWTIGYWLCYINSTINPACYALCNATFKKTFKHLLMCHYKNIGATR

[9] = biological target: Muscarinic receptor M1 and M2 (Rattus norvegicus) (UniProt P08482+P10980); assay: The agonist ratio as the ratio of Ki against [3H]QNB to that of [3H]-CD; type: functional

| Compound | Ki [1] | Ratio [2] | Ratio [3] | Ki [4] | Ki [5] | Ki [6] | Ki [7] | Ratio [8] | Ratio [9] |
| --- | --- | --- | --- | --- | --- | --- | --- | --- | --- |
| CN(C)CC#C[C@@H]1CCCN1.Cl.Cl | 19.1 µM | 1.4 | 1.5 | 20 µM | 8.5 µM | 37.35 µM | 13.2 µM | 1 | 0.2 |
| O=CN1CCC[C@H]1C#CCN1CCCC1 | 77 µM | 62 | 6.2 | 7.62 µM | 4.59 µM | 4.88 µM | 1.23 µM | 10 | 1 |
